# FAS TE block = FAS thioesterase (human) inhibition. recombinant FAS-TE, OMFH fluorogenic substrate, fluorescence endpoint. inhibition, % at 15 µM. hit rate 0.67% among 360,000. AID 602261. P49327;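 active = compounds whose normalised, plate-corrected inhibition of enzyme fluorescence in the single-dose primary screen is 50% or more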
# Target sequence (P49327 whole entry, looked up): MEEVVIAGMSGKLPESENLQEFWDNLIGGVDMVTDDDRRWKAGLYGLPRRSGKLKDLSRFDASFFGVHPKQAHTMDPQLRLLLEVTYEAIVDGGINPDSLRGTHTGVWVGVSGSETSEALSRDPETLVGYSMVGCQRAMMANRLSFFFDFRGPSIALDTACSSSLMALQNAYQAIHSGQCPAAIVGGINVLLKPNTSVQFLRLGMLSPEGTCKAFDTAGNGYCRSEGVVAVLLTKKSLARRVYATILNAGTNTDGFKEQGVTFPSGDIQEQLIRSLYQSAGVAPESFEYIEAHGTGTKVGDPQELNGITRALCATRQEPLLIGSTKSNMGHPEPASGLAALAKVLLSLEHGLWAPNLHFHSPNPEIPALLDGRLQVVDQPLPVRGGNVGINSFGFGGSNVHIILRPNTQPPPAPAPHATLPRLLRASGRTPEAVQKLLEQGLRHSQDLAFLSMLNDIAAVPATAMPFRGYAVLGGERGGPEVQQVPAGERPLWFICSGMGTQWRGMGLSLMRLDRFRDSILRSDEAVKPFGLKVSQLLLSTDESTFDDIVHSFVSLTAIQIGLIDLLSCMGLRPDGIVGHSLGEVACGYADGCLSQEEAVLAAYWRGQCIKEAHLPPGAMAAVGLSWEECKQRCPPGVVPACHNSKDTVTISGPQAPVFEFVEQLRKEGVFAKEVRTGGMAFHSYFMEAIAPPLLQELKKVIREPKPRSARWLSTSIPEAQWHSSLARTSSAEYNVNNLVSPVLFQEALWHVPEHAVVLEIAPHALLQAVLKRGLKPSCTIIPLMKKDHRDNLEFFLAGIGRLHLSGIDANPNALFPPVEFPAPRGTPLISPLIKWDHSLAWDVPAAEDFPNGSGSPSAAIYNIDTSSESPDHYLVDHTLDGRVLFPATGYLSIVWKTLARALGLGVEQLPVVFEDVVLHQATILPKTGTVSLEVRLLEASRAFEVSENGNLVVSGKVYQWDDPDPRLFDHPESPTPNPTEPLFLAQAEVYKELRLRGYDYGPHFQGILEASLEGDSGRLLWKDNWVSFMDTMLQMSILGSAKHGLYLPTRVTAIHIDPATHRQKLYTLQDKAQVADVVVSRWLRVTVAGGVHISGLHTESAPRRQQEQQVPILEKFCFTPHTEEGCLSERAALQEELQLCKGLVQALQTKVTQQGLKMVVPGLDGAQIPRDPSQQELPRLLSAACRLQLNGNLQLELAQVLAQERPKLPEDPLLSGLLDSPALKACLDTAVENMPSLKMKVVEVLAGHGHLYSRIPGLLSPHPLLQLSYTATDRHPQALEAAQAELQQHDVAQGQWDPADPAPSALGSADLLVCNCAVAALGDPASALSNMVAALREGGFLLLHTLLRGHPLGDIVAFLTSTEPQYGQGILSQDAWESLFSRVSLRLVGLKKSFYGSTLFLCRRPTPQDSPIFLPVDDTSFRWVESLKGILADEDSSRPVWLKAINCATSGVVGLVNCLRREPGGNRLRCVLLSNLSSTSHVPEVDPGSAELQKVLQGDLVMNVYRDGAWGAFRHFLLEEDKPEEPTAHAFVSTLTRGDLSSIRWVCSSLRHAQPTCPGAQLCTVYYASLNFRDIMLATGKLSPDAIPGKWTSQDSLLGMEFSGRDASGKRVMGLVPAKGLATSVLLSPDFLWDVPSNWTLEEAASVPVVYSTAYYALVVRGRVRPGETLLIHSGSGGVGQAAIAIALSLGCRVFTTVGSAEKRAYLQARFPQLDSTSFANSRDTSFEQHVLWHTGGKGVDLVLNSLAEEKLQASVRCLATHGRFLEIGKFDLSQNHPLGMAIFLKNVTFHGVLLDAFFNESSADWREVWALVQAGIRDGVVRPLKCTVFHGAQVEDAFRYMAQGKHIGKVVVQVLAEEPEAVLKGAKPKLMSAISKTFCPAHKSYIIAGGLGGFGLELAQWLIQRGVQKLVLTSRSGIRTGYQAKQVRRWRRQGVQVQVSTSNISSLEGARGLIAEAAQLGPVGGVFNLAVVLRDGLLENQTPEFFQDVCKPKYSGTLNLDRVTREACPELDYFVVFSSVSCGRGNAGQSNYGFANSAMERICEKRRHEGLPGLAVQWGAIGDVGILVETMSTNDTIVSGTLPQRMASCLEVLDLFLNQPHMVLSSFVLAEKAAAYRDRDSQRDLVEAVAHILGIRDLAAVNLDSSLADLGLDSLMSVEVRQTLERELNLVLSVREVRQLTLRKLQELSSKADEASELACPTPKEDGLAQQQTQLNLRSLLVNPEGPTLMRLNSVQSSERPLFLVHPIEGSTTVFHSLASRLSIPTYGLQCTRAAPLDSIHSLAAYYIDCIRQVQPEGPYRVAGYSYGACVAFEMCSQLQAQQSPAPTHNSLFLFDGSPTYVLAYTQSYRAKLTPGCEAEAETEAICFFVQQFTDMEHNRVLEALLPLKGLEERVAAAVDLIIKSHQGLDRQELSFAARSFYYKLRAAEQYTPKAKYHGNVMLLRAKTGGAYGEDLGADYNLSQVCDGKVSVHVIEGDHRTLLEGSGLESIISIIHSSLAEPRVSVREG
# SENP1 FRET inh = SENP1 (human) catalytic domain inhibition | AID 624204 | recombinant SENP1 catalytic domain, CyPet-SUMO1-YPet FRET cleavage | hit rate 0.21% among 360,000 | inhibition, % at 10 µM | Q9P0U3;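 active = inhibition at least 30% at 10 µM, raw YFP signal under a set limit, fluorescence ratio 0.5 to 1.5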
#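 Assay system: hSENP1 catalytic domain, recombinant. Amount: SENP1 enzyme, 20 pM final. Schedule: 50 min reaction, RT, dark. Technique: FRET, CFP and YFP emission. Control set: no-enzyme wells low, DMSO-plus-enzyme wells high control.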
# hiPSC survival = hiPSC single-cell survival enhancement; AID 602274; survival enhancement, % at 20 µM; ATPlite luminescence; 100% = ROCK inhibitor wells, 0% = DMSO; hit rate 0.044% among 360,000; in the data active = survival enhancement above about 18%;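 note: cells exposed to compounds for 16 hours before the ATP read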
# NR3A LBD binder = modulators (binders) of human NR3A ligand-binding domain | NR3A LBD differential scanning fluorimetry, Tm shift; 0% = protein alone, 100% = glycine-bound protein | Tm shift relative to glycine control, % at 25 µM | hit rate 2.5% among 340,000 | AID 1259313;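 active = melting temperature shift of at least 10% of the positive control shift, at one fixed dose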
# Arr AP2 block = inhibitors of human beta-arrestin and AP2 interaction | hit rate 0.31% among 340,000 | FITC-arrestin peptide / GST-AP2 beads, flow cytometry; AP2 beta2 appendage carries R879A mutation | inhibition, % at 10 µM;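 active = inhibition above a set limit, near 3 SD of compounds lacking own fluorescence, cut at about 54% in these data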
#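 System: GST-AP2 R879A glutathione beads. Medium: PBS with 0.05% Tween 20 and 0.1% BSA. Also added: FITC-arrestin peptide, 50 nM. Incubation: 12 min plus 1 h, RT. Measured by: high-throughput flow cytometry of beads, ex 488, em 535 nm. Evaluation: percent drop in bead-associated FITC signal.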
# Cardio protect = protects H9c2 cardiomyocytes from peroxide injury; H2O2 injury protection, ATPLite, 2 h; protection from H2O2 cell death, % at 20 µM; hit rate 0.63% among 360,000;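 active = compounds giving at least 50% protection of heart cells from peroxide-induced death in the single-dose screen, raw or plate-pattern-corrected value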
# Hits are given with their value; i = inactive; nt = not tested or not shown. Most compounds without a hit are left out; they make up all but 4% or so of the library.
SMILES,FAS TE block,SENP1 FRET inh,hiPSC survival,NR3A LBD binder,Arr AP2 block,Cardio protect
COc1cc(C(=O)NC(=S)Nc2ccc([N+](=O)[O-])cc2)cc(OC)c1OC,i,i,i,i,i,i
CN(C)S(=O)(=O)c1cc(NC(=O)COC(=O)CCSc2ccc(Cl)cc2)ccc1Cl,i,i,i,13,i,i
O=C(O)/C(CC(=O)c1ccc(Cl)cc1)=N/Nc1ccc([N+](=O)[O-])cc1[N+](=O)[O-],i,i,i,21,i,i
COc1ccc(-c2csc(C(C)(O)c3ccc(OC)cc3)n2)cc1 (centres undefined),i,i,i,nt,nt,i
C=Cc1ccc(Cn2c(C)c(C(=O)NCc3ccc(C#N)cc3)sc2=O)cc1,i,i,i,nt,nt,i
CC(C)C1C(=O)N(Cc2cn(Cc3ccco3)nn2)CCS(=O)(=O)N1Cc1ccc(-c2ccc(Cl)c(Cl)c2)cc1 (centres undefined),i,i,i,nt,nt,i
COc1ccc(S(=O)(=O)NC(=O)C2(C)CCN2C(=O)C2(c3ccc(Cl)cc3)CCC2)cc1 (centres undefined),i,i,i,nt,nt,i
O=C(c1[nH]c(C(F)(F)F)nc1-c1ccccc1)N1CCc2c([nH]c3ccccc23)C1,i,i,i,nt,nt,i
CN(CC(=O)Nc1cccc(S(=O)(=O)NC2=NCCCCC2)c1)Cc1ccc(C(C)(C)C)cc1,66,i,i,i,i,i
COc1ccccc1Oc1ccc2c(c1)C(=O)N(CC1CCCO1)C2=O (centres undefined),i,i,i,12,i,i
O=C(Nc1cccc(Cl)c1)c1cc(F)cc2c1OCOC2,i,i,i,i,i,i
COc1cc(CC(=O)C(=O)O)oc(=O)c1,i,i,i,nt,nt,i
COc1ccc(C)cc1Nc1n[n+](-c2ccccc2)c(-c2ccc(SC)cc2)s1,i,i,i,26.9,i,i
O=C(COC(=O)c1cccc(OC(F)F)c1)Nc1cc(S(=O)(=O)N2CCCC2)ccc1Cl,i,i,i,nt,nt,i
Cc1c(Br)cccc1NC(=O)C1(C)CCN1Cc1ccccc1OC(F)F (centres undefined),i,i,i,nt,nt,i
O=S1(=O)CC(N2CCCCC2)CN1Cc1cn(Cc2cccc(C(F)(F)F)c2)nn1 (centres undefined),i,i,i,nt,nt,nt
CC(C)c1ccc(-c2cc(C(=O)N3CCOCC3)c3cc(Br)ccc3n2)cc1,i,i,i,19,i,i
CSc1nc2ccc(NS(=O)(=O)c3cccc(Cl)c3Cl)cc2s1,i,i,i,16.1,i,i
CCCNC(=O)c1ccc(N2CCC3(CC2)CC(c2ccccc2)=NO3)c(NC(=O)c2ccco2)c1,i,i,i,i,i,90
CCc1nc2c(OCC(=O)c3ccc(Cl)cc3Cl)cccn2c1N(C=O)Cc1ccccc1,i,i,i,nt,nt,i
CCCCSc1nc(C)cc(SCC(=O)N/N=C/c2cccc(OC)c2O)n1,i,i,i,i,i,52
O=C(Nc1ccc2c(c1)OCO2)c1ccc(Br)s1,i,i,i,21,i,i
CC(C)(C)c1nnc(N/N=C/c2cc(Br)ccc2O)n(N)c1=O,i,i,i,i,i,76
O=C(COC(=O)CCC(=O)c1cccs1)Nc1ccc(S(=O)(=O)N2CCOCC2)cc1,i,i,i,15,i,i
NC(=O)c1cc2ccccc2o/c1=N\NC(=O)c1ccc(F)cc1,i,i,i,i,i,64
SMILES,FAS TE block,SENP1 FRET inh,hiPSC survival,NR3A LBD binder,Arr AP2 block,Cardio protect
O=C(N/N=C/c1ccccc1)c1[nH]c2ccc(Br)cc2c1-c1ccccc1,i,i,i,27,i,i
O=C(O)c1cccc(N2C(=O)/C(=C/c3ccc([N+](=O)[O-])cc3)C=C2c2ccccc2)c1,i,32,i,i,i,i
COc1ncnc2c1ncn2CCCN1CCN(C(=O)C2CC2)CC1,i,i,i,nt,nt,i
COc1ccc(CCNC(=O)CSc2nnc(Cn3c(=O)sc4ccccc43)n2C)cc1OC,i,i,i,11,i,i
COc1cc(C(=O)Nc2ccc(-c3nnc(-c4ccco4)o3)cc2)cc(OC)c1OC,i,i,i,30,i,i
CCNS(=O)(=O)c1ccc(NC(=O)Nc2ccccc2OC)cc1,i,i,i,14,i,i
CCc1ccc(/C(C)=N/NC(=O)c2ccc(-n3cnnn3)cc2)cc1,i,i,i,i,i,i
CC(C)c1cccc(-c2csc(C(C)(O)c3ccncc3)n2)c1 (centres undefined),i,i,i,nt,nt,i
CC(=O)NNC(=O)c1sc(=S)n2c1[nH]c(=O)c1sccc12,i,i,i,i,i,i
Cc1cccc(NS(=O)(=O)c2ccc3c(c2)Cc2cc(S(=O)(=O)Nc4cccc(C)c4C)ccc2-3)c1C,i,i,i,13,i,i
CCCCNC(=O)Nc1ccccc1C(=O)Nc1ccc(OC)cc1,i,i,i,10.7,i,i
COc1cc(CN(C2CC2)S(=O)(=O)c2ccccc2Br)cc(OC)c1,i,i,i,14,i,i
O=C(NCc1ccc(F)cc1)c1cc(C2CCCCN2C(=O)CCCc2ccccc2)on1 (centres undefined),i,i,i,nt,nt,i
CCN(CC)C(=O)C1=C(C)N(CCC2=CCCCC2)C(=O)C(CC(=O)NC2CCCC2)C1 (centres undefined),i,i,i,nt,nt,i
O=C(Cc1ccc(Cl)cc1)Nc1cccc(S(=O)(=O)Nc2ccccc2F)c1,i,i,i,i,i,i
O=C(CSc1nc(-c2ccc(F)cc2)nc2c1Cc1ccccc1O2)Nc1ccc(C(=O)O)cc1,i,i,i,33.5,i,i
CN(C)CCN1C(=O)c2cccc3cc([N+](=O)[O-])cc(c23)C1=O,i,60.1,i,i,i,i
Cn1cc([C@]2(O)C(=O)Nc3ccc(F)cc32)c2ccccc21,nt,i,nt,nt,nt,nt
O=C(Cn1[nH]c(=O)c2ccccc2c1=O)NNC(=O)c1ccccc1,i,i,i,i,i,62
CN(CC(=O)Nc1c(Cl)cccc1Cl)C(=O)Cn1[nH]c(=O)c2ccccc2c1=O,i,i,i,i,i,76
COc1cc(CNc2ncnc3c2ncn3[C@H]2CN(Cc3ccccc3)C[C@@H](COC(C)=O)O2)cc(OC)c1OC,i,i,i,nt,nt,i
CCOc1ccc2nc(N=NC3=C(O)CC(C)(C)CC3=O)sc2c1,i,i,i,i,i,51

# Bioassay records (PubChem)
